High-throughput results as filed in PubChem.
DNA FID counter: counter-screen for HCV NS3 helicase inhibitors: DNA intercalator displacement. DNA fluorescent intercalator displacement, fluorescence. inhibition, % at 7.9 µM. 0.17% of 290,000 active. AID 1845; in the data active means inhibition above about 37%;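 further: higher means more ethidium bromide displaced from hairpin DNA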
Tn7 DDE FP: disrupts Tn7 cyclic peptide binding to fibrin D-Dimer-E complex | P02675 | FP displacement of FITC-Tn7 peptide from fibrin DD(E); 0% = median of compound wells per plate | inhibition, % at 8.3 µM | 0.13% of 370,000 active | AID 720508;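 active means inhibition above the mean of compounds falling within the control limits plus 3 SD of them, cut at about 14% in these data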
Target sequence (P02675 whole entry, looked up): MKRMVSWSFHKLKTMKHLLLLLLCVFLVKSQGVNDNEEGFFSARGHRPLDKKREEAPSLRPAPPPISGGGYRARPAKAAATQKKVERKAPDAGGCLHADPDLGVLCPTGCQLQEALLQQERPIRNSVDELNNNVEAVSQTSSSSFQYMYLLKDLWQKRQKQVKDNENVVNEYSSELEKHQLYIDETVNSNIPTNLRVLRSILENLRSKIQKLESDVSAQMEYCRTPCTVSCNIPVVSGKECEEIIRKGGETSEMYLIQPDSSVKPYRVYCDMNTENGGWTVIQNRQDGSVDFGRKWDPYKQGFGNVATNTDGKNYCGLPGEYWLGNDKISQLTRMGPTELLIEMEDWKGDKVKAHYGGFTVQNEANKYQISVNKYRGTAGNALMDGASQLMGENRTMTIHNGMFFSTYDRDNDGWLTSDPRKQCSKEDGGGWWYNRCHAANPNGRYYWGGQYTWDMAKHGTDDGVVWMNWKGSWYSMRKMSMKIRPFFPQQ
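Assay system: human fibrin DD(E). Input: DD(E) 2 µM final. Medium: Tris buffer with calcium and detergent, pH 7.8. Compound dosing: single point at 8.3 µM. Timing: 10 min plus 3 h, room temperature. Technique: fluorescence polarization of the labelled Tn7 tracer. Read-out: percent inhibition. Replicates: singlicate testing.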
PLCg1 inh: PLC-gamma1 (human) inhibition, primary screen | P19174 | purified PLC-gamma1, fluorogenic substrate, fluorescence | inhibition, % at 12.2 µM | 0.84% of 370,000 active
PLC-beta3 inh: PLC-beta3 (human) inhibition, primary screen | Purified PLC-beta3, fluorogenic substrate, fluorescence | inhibition, % at 12.2 µM | 0.18% of 370,000 active | AID 720704; in the data active means inhibition above about 11%
DDE Tn6 FP inh: disrupts Tn6 cyclic peptide binding to fibrin D-Dimer-E complex; Fibrin DD(E) TRITC-Tn6 fluorescence polarization displacement; inhibition, % at 8.3 µM; 0.21% of 370,000 active; AID 720509;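 active means inhibition above a per-campaign cutoff: mean of compounds within control limits plus 3 SD, cut at about 15% in these data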
Tn7 DDE conf: DD(E)-Tn7 binding inhibition, FP confirmation | shares compounds with Tn7 DDE FP | FP displacement of TRITC-Tn7 peptide from DD(E); 0% set at plate's compound-well median | inhibition, % at 8.3 µM | 5% of 460 active;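 active means inhibition above the campaign cutoff, the mean of compounds within control limits plus 3 SD, cut at about 14% in these data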;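 further: displacers lower polarization since freed probe rises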
DDE Tn7 FP ctr: DD(E)-Tn7 binding inhibition, counter-screen; shares compounds with Tn7 DDE FP; fibrin DD(E), TRITC-Tn7 probe displacement, fluorescence polarization; inhibition, % at 8.3 µM; 3% of 460 active; AID 720633;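 active means inhibition above the cutoff, the mean of compounds lying between the control bounds plus 3 SD of those compounds, cut at about 17% in these data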
Tn6 DDE ctr: counter-screen for inhibitors of Tn6 peptide binding to fibrin DD(E) | TRITC-Tn6 fluorescence polarization displacement; 0% = median of compound wells, not DMSO | 2% of 680 active | shares compounds with DDE Tn6 FP inh | inhibition, % at 8.3 µM;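 active means inhibition above the mean of test compounds lying between the control limits plus 3 SD of those, cut at about 14% in these data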
DDE Tn6 confirm: DD(E)-Tn6 binding inhibition, FP confirmation | shares compounds with DDE Tn6 FP inh | FP displacement of TRITC-Tn6 peptide from DD(E); 0% = per-plate median of test wells | inhibition, % at 8.3 µM | 10% of 680 active | AID 720631;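 active means inhibition above the mean of compounds lying within the control limits plus 3 SD, cut at about 16% in these data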
PLCg1 ctr: inhibits human PLC-gamma1 in PLC-beta3 counter-screen; inhibition, % at 12.3 µM; 3.1% of 3,300 active; purified PLC-gamma1, fluorogenic substrate, fluorescence; shares compounds with PLCg1 inh
PLCb3 confirm: human PLC-beta3 inhibition, confirmation; shares compounds with PLCg1 inh; purified PLC-beta3, fluorogenic substrate fluorescence; inhibition, % at 12.3 µM; 1% of 3,300 active; in the data active means inhibition above about 11%
Large screens that a line does not name were inactive (follow-up assays come after a bar, where shown). The list is not random: actives were taken first. Their share in the collection is about 1.4%. Unless noted, no stated cut-off is given here; in the data, active means inhibition above about 9.5%; inactive means the rest.

COC(=O)C(O)(c1c(C)[nH]n(-c2ccccc2)c1=O)C(F)(F)F (configuration not stated)	none
c1ccc(CN2CCNCC2)nc1	none
Clc1ccc(CNCCc2ccc3c(c2)OCO3)cc1	none
Cc1ccc(/C=C2\C(=O)NC(=S)N(c3ccccc3F)C2=O)s1	DDE Tn6 FP inh 20 | Tn6 DDE ctr inactive | DDE Tn6 confirm inactive
Cn1c(O)c(C(c2ccccn2)c2c(O)n(C)c(=S)n(C)c2=O)c(=O)n(C)c1=S	none
CCOC(=O)C1CCCN(c2ccc([N+](=O)[O-])c3nonc23)C1 (configuration not stated)	Tn7 DDE FP 20, DDE Tn6 FP inh active | Tn7 DDE conf inactive | DDE Tn7 FP ctr 93 | Tn6 DDE ctr inactive | DDE Tn6 confirm 93
COc1ccccc1-n1c(-c2ccoc2)nc2ccccc2c1=O	PLC-beta3 inh 11 | PLCg1 ctr inactive | PLCb3 confirm inactive
Cc1ccc(OCC(=O)N2CCN(CC3CC4C=CC3C4)CC2)cc1 (configuration not stated)	none
Cc1ccc(OCCOc2cccc(C=C3C(=O)NC(=O)NC3=O)c2)cc1	PLCg1 inh 11 | PLCg1 ctr inactive | PLCb3 confirm inactive
O=C1CC(=O)N(Cc2ccccc2)C(=O)N1	PLCg1 inh 16 (no result: DNA FID counter) | PLCg1 ctr inactive | PLCb3 confirm inactive
O=c1c2ccccc2nc(-c2ccoc2)n1-c1ccccc1Cl	none
Cc1cc(C)cc(OCCOc2cccc(C=C3C(=O)NC(=O)NC3=O)c2)c1	none
COc1ccccc1OCCCn1cc(C(=O)C2CC2)c2ccccc21	none
O=C1NC(=O)C2(Cc3ccccc3N3CCCC32)C(=O)N1c1ccc(Cl)cc1 (configuration not stated)	none
CCN1CCN(Cc2ccc(OC(F)(F)F)cc2)CC1	none
CN1CC(C(=O)c2cccs2)C(c2ccc(Cl)cc2)C1 (configuration not stated)	none
O=C1NCN(c2ccccc2)C12CCN(C(CCc1ccccc1)c1nnnn1C1CCCC1)CC2 (configuration not stated)	PLCg1 inh 11 (no result: DNA FID counter) | PLCg1 ctr inactive | PLCb3 confirm inactive
O=c1[nH]c2ccccc2c(=O)n1-c1ccc(Cl)cc1Cl	PLC-beta3 inh 11 | PLCg1 ctr inactive | PLCb3 confirm 14
Cc1cc(NC(=O)CCl)nn1C	PLCg1 inh 13 | PLCg1 ctr inactive | PLCb3 confirm inactive
CN(C)c1ccc(/C=C/c2cc[n+](C)c3ccccc23)cc1	DDE Tn6 FP inh 30 | Tn6 DDE ctr inactive | DDE Tn6 confirm inactive
O=C(Cn1cnc2sc3c(c2c1=O)CCCC3)NCCC(=O)N1CCC2(CC1)OCCO2	PLCg1 inh 9.7 | PLCg1 ctr inactive | PLCb3 confirm inactive
COc1ccccc1OCCCn1cc(C(C)=O)c2ccccc21	PLCg1 inh 13 | PLCg1 ctr inactive | PLCb3 confirm inactive
C[C@]12CCC3C(CC[C@H]4C[C@@H](O)CC[C@]34C)C1C[C@@H](O)[C@]2(C)O (some centres not stated)	none (no result: DNA FID counter)
O=C(COc1ccccc1)N1CCN(CC2CC3C=CC2C3)CC1 (configuration not stated)	PLCg1 inh 16 | PLCg1 ctr inactive | PLCb3 confirm inactive
COc1ccccc1OCCCn1cc(C=O)c2ccccc21	none
CN(C)CC1CSCCC1(O)c1ccccc1Cl (configuration not stated)	PLCg1 inh 9.9 | PLCg1 ctr inactive | PLCb3 confirm inactive
COC(=O)C1=C(c2c(C)noc2C)C[C@@H]2CC[C@H]1N2C(=O)N1CCC(C)CC1	none (no result: DNA FID counter)
C[C@]12CCC(=O)C=C1CC[C@@H]1C2CC[C@]2(C)C(=O)CCC12 (some centres not stated)	PLCg1 inh 14 | PLCg1 ctr inactive | PLCb3 confirm inactive
Cc1sc2ncn(CC(=O)N3CCC4(CC3)OCCO4)c(=O)c2c1C	none
CC1CCCN(c2ccc(C(=O)N3CCC4(CC3)OCCO4)cc2[N+](=O)[O-])C1 (configuration not stated)	none
O=C(c1cccs1)C1CN2CCC1CC2 (configuration not stated)	PLCg1 inh 10 | PLCg1 ctr inactive | PLCb3 confirm inactive
CCN1CCN(Cc2cccnc2)CC1	PLCg1 inh 9.7 | PLCg1 ctr inactive | PLCb3 confirm inactive
FC(F)(F)c1ccc(CNCCc2ccc3c(c2)OCO3)cc1	PLCg1 inh 11 | PLCg1 ctr inactive | PLCb3 confirm inactive
CC(C)N1CCOC(c2ccc(O)c(O)c2)C1 (configuration not stated)	none (no result: DNA FID counter)
C[C@]12CCC3C(CC[C@H]4C[C@@H](O)CC[C@]34C)C1CC[C@@]2(O)C(F)(F)F (some centres not stated)	DDE Tn6 FP inh 16 (no result: DNA FID counter) | Tn6 DDE ctr inactive | DDE Tn6 confirm inactive
COc1cc(C(c2c(C)[nH]n(-c3ccccc3)c2=O)c2c(C)[nH]n(-c3ccccc3)c2=O)cc(OC)c1OC	PLCg1 inh 22 | PLCg1 ctr inactive | PLCb3 confirm inactive
CN(C)CC1CSCCC1(O)c1ccc(Cl)cc1 (configuration not stated)	none
CCCCn1c(O)c(C(C)=NCc2ccc3c(c2)OCO3)c(=O)[nH]c1=O	none
O=C(O)c1cc2ccccc2oc1=O	none
Cc1ccc(/C=C2\C(=O)NC(=S)N(c3ccc(F)cc3)C2=O)s1	none
CCC(C#N)(CC)P(=S)(c1ccccc1)c1ccccc1	DDE Tn6 FP inh 16 | Tn6 DDE ctr inactive | DDE Tn6 confirm inactive
O=C1NCN(c2ccccc2)C12CCN(C(c1ccccc1OC(F)(F)F)c1nnnn1C1CCCC1)CC2 (configuration not stated)	PLCg1 inh 11 (no result: DNA FID counter) | PLCg1 ctr inactive | PLCb3 confirm inactive
CC(C)CN(C(=O)CN1CC=C(c2ccccc2)CC1)c1c(N)n(CC(C)C)c(=O)[nH]c1=O	none
